ChEMBL document CHEMBL3822365, “Probing the Anticancer Action of Oridonin with Fluorescent Analogues: Visualizing Subcellular Localization to Mitochondria” (J Med Chem, 2016)
Calls of active or inactive are those of the source. No cut-off for these calls is given here.

Legend:
[1] = Cytotoxicity against human Bel7402 cells assessed as growth inhibition at 100 uM after 72 hrs by MTT assay; type: functional; details: Bel-7402, 72 h, read-out: GI
Outline: (§1)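 Bel-7402 cells exposed to compound for 72 h, then MTT read-out of percent growth inhibition at the single stated concentration. Values are the mean of three independent experiments.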

[2] = Cytotoxicity against human Bel7402 cells assessed as growth inhibition at 10 uM after 72 hrs by MTT assay; type: functional; details: Bel-7402, 72 h, read-out: GI; outline: as §1
[3] = Cytotoxicity against human Bel7402 cells assessed as growth inhibition at 1 uM after 72 hrs by MTT assay; type: functional; details: Bel-7402, 72 h, read-out: GI; outline: as §1
[4] = Antiproliferative activity against human NCI-H929 cells assessed as reduction in cell viability after 24 to 72 hrs by MTT assay; type: functional, cell-based
[5] = test system: K562; test: Antiproliferative activity against human K562 cells; type: functional, cell-based
[6] = test system: HepG2; test: Drug uptake in human HepG2 cells at 50 to 100 uM after 1 hr by inverted confocal microscopy; type: ADME, cell-based; details: hepg2, 1 h
Outline: (§2)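 HepG2 cells incubated with probe for 1 h, then intracellular fluorescence imaged by fluorescence microscopy.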

[7] = test system: A549; test: Dissipation of mitochondrial membrane potential in human A549 cells at 10 uM after 36 hrs by JC-1 staining based confocal microscopy; type: functional, cell-based
Outline: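 A549 cells were exposed to 10 μM compound for 36 h or left untreated. They were then loaded with 10 μg/mL JC-1 for 30 min at 37 °C and washed 5 min in PBS. The red-to-green fluorescence shift was viewed by confocal microscopy. Done in triplicate.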

[8] = test system: A549; test: Cytotoxicity against human A549 cells assessed as inhibition of cell proliferation after 72 hrs by MTT assay; type: functional, cell-based; details: A549, 72 h
Outline: (§3)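 Log-phase cells seeded at 5 × 10^4 cells/mL and exposed to compound for 72 h at 37 °C, 5% CO2. MTT (5 mg/mL) added for a further 4 h, formazan dissolved in DMSO, OD read at 490 nm. Negative reference 0.1% DMSO, positive reference paclitaxel. IC50 given as mean ± SD, n = 3.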

[9] = test system: A549; test: Induction of apoptosis in human A549 cells assessed as cytochrome c release from mitochondria to cytosol at 3 uM after 24 to 48 hrs by MitoTracker probe/DAPI staining based confocal laser scanning microscopy; type: functional, cell-based
Outline: (§4)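 A549 cells exposed to compound for 24 or 48 h, then stained with MitoTracker Red for 30 min. Cells fixed in 4% formaldehyde, permeabilized with 0.2% Triton X-100 and blocked in 5% BSA for 1 h. Anti-cytochrome c primary antibody applied overnight at 4 °C, then Alexa Fluor 488 goat anti-rabbit for 2 h. DAPI nuclear counterstain, imaged by confocal microscopy.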

[10] = test system: HepG2; test: Cytotoxicity against human HepG2 cells assessed as inhibition of cell proliferation after 72 hrs by MTT assay; type: functional, cell-based; details: HepG2, 72 h; outline: as §3
[11] = test system: A549; test: Induction of apoptosis in human A549 cells assessed as cytochrome c release from mitochondria to cytosol at 5 uM after 24 to 48 hrs by MitoTracker probe/DAPI staining based confocal laser scanning microscopy; type: functional, cell-based; outline: as §4
[12] = test system: HeLa; test: Cytotoxicity against human HeLa cells assessed as inhibition of cell proliferation after 72 hrs by MTT assay; type: functional, cell-based; outline: as §3
[13] = test system: HepG2; test: Drug uptake in human HepG2 cells at 1 uM after 12 hrs by inverted confocal microscopy; type: ADME, cell-based; details: hepg2, 12 h
Outline: (§5)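 Live A549 or HepG2 cells were given 1 μM probe for 12 h and washed with media. Confocal imaging used ex 405/em 460 nm at 40× on an inverted microscope. Each experiment was repeated three times.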

[14] = test system: A549; test: Dissipation of mitochondrial membrane potential in human A549 cells assessed as ratio of red to green fluorescence at 1 uM after 12 to 48 hrs by JC-1 staining based confocal microscopy; type: functional
Outline: (§6)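 A549 cells were exposed to 1 μM compound for 12 to 48 h. They were then loaded with JC-1 at 10 μg/mL for 30 min at 37 °C and washed in PBS for 5 min. Aggregate (red, ex 525/em 600 nm) and monomer (green, ex 490/em 535 nm) signals were read by microplate reader or confocal microscope. Value is the red:green ratio, 10000 cells per condition, mean ± SD of three independent experiments.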

[15] = test system: A549; test: Drug uptake in human A549 cells at 1 uM preincubated with compound 26 for 24 hrs followed by compound addition measured after 1 hr by confocal microscopy; type: ADME, cell-based; details: a549, 1 h
[16] = test system: A549; test: Dissipation of mitochondrial membrane potential in human A549 cells assessed as ratio of red to green fluorescence at 1 uM after 48 hrs by JC-1 staining based confocal microscopy; type: functional; outline: as §6
[17] = Drug uptake in human A549 cell cytoplasm at 1 uM after 12 hrs by inverted confocal microscopy; type: ADME, cell-based; details: a549, 12 h; outline: as §5
[18] = test system: A549; test: Drug uptake in human A549 cells at 1 uM after 5 mins by inverted confocal microscopy; type: ADME, cell-based; details: a549, 5 min
[19] = test system: HepG2; test: Drug uptake in human HepG2 cells at 1 uM after 5 mins by inverted confocal microscopy; type: ADME, cell-based; details: hepg2, 5 min
[20] = Drug uptake in mitochondria of human A549 cells at 1 uM after 12 hrs by MitoTracker staining based confocal laser scanning microscopy; type: ADME; details: a549, 12 h
Outline: (§7)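 A549 cells were treated with 1 μM probe for 1, 3, 12 or 24 h and washed in PBS. They were then stained with MitoTracker Red CMXRos (200 nM, 0.5 h), washed in cold PBS, fixed with paraformaldehyde and imaged by confocal laser scanning microscopy. Mitochondrial overlap was quantified as Pearson's coefficient (Rr).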

[21] = Drug uptake in mitochondria of human A549 cells at 1 uM after 1 hr by MitoTracker staining based confocal laser scanning microscopy; type: ADME; details: a549, 1 h; outline: as §7
[22] = test system: A549; test: Drug uptake in human A549 cells at 1 uM preincubated with compound 25 for 24 hrs followed by compound addition measured after 1 hr by confocal microscopy; type: ADME, cell-based; details: a549, 1 h
[23] = test system: HepG2; test: Drug uptake in human HepG2 cells at 5 uM after 1 hr by inverted confocal microscopy; type: ADME, cell-based; details: hepg2, 1 h
Outline: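 HepG2 cells were incubated with probe at 5 μM for 1 h and then examined by fluorescence microscopy for intracellular staining.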

[24] = test system: A549; test: Dissipation of mitochondrial membrane potential in human A549 cells at 1 uM by JC-1 staining based confocal microscopy; type: functional, cell-based; details: TDE = time-dependent effect; outline: as §6
[25] = Drug uptake in mitochondria of human A549 cells at 1 uM after 24 hrs by MitoTracker staining based confocal laser scanning microscopy; type: ADME; details: a549, 24 h; outline: as §7
[26] = test system: A549; test: Drug uptake in human A549 cells at 1 uM preincubated with oridonin for 24 hrs followed by compound addition measured after 1 hr by confocal microscopy; type: ADME, cell-based; details: a549, 1 h
[27] = test system: HepG2; test: Drug uptake in human HepG2 cells at 20 uM after 1 hr by inverted confocal microscopy; type: ADME, cell-based; details: hepg2, 1 h; outline: as §2
[28] = test system: A549; test: Dissipation of mitochondrial membrane potential in human A549 cells at 20 uM after 1 to 48 hrs by […]; type: functional, cell-based

SMILES | inhibition of growth at 100 µM [1] [%] | inhibition of growth at 10 µM [2] [%] | inhibition of growth at 1 µM [3] [%] | IC50 [8] [µM] | IC50 [10] [µM] | IC50 [12] [µM] | other results
C=C1C(=O)[C@]23[C@H](OC(=O)Cc4cc(=O)oc5cc(N(C)C)ccc45)[C@H]1CC[C@H]2[C@@]12CO[C@@]3(O)[C@@H](O)[C@@H]1C(C)(C)CC[C@@H]2O | 92.4 | 94.5 | 13.6 | – | – | – | –
C=C1C(=O)[C@]23[C@H](OC(=O)CCCCCCC)[C@H]1CC[C@H]2[C@@]12CO[C@@]3(O)[C@@H](O)[C@@H]1C(C)(C)CC[C@@H]2O | 94.7 | 92.7 | 57.5 | – | – | – | –
C=C1C(=O)[C@]23[C@H](O)[C@H]1CC[C@H]2[C@]12CCCC(C)(C)[C@H]1[C@H](O)[C@@]3(O)OC2 | – | – | – | – | – | – | IC50 [4]: 0.85 µM
C=C1C(=O)[C@]23C[C@H]1CC[C@H]2[C@]1(COC3=O)[C@@H](OC(C)=O)CCC(C)(C)[C@H]1CO | – | – | – | – | – | – | IC50 [5]: 3.56 µM
CCN(CC)c1ccc2cc(C(=O)OCCO)c(=O)oc2c1 | 9.5 | 3.7 | 0.7 | – | – | – | Drug uptake [6]: Not Active
C=C1C(=O)[C@]23[C@H](O)[C@H]1CC[C@H]2[C@@]12CO[C@]3(O)[C@@H](O)[C@@H]1C(C)(C)CC[C@@H]2O [ORIDONIN] | 94.6 | 94.8 | 37.9 | 10.4 | 15.2 | 17.8 | Activity [7]: Active; Activity [9]: Active; Activity [11]: Active
C=C1C(=O)[C@]23[C@H](OC(=O)CCCC(=O)OCCOCCOC(=O)c4cc5ccc(N(CC)CC)cc5oc4=O)[C@H]1CC[C@H]2[C@@]12CO[C@@]3(O)[C@@H](O)[C@@H]1C(C)(C)CC[C@@H]2O | 94.6 | 70.1 | 1.4 | – | – | – | –
C=C1C(=O)[C@]23[C@H](OC(=O)CCCC(=O)OCCOC(=O)c4cc5ccc(N(CC)CC)cc5oc4=O)[C@H]1CC[C@H]2[C@@]12CO[C@@]3(O)[C@@H](O)[C@@H]1C(C)(C)CC[C@@H]2O | 94.6 | 85 | 4.9 | – | – | – | –
C=C1C(=O)[C@]23[C@H](OC(=O)CCCC(=O)OCCCCOC(=O)c4cc5ccc(N(CC)CC)cc5oc4=O)[C@H]1CC[C@H]2[C@@]12CO[C@@]3(O)[C@@H](O)[C@@H]1C(C)(C)CC[C@@H]2O | 93.8 | 94 | 88.6 | 5.1 | 2.6 | 2 | Drug uptake [13]: Active; Ratio [14]: 1.496; Drug uptake [15]: Active; Ratio [16]: 0.312; Drug uptake [17]: Active; Drug uptake [18]: Active; Drug uptake [19]: Active; Drug uptake [20]: Active; Drug uptake [21]: Active; Drug uptake [22]: Not Active; Drug uptake [23]: Active; Activity [24]: tde; Drug uptake [25]: Not Active; Activity [26]: Not Active
C=C1C(=O)[C@]23[C@H](OC(=O)CCC(=O)OCCOC(=O)c4cc5ccc(N(CC)CC)cc5oc4=O)[C@H]1CC[C@H]2[C@@]12CO[C@@]3(O)[C@@H](O)[C@@H]1C(C)(C)CC[C@@H]2O | 94.4 | 72.4 | 11.5 | – | – | – | –
CCN(CC)c1ccc2cc(C(=O)OCCCCOC(=O)CCCC(=O)O[C@@H]3[C@H]4CC[C@H]5[C@@]67CO[C@@](O)([C@@H](O)[C@@H]6C(C)(C)CC[C@@H]7O)[C@@]35C(=O)[C@@H]4C)c(=O)oc2c1 | 37.2 | 3.7 | 1.8 | 78 | 144 | 79.6 | Drug uptake [27]: Not Active; Activity [28]: inactive
C=C1C(=O)[C@]23[C@H](OC(=O)CCC(=O)OCCOC(=O)Cc4cc(=O)oc5cc(N(C)C)ccc45)[C@H]1CC[C@H]2[C@@]12CO[C@@]3(O)[C@@H](O)[C@@H]1C(C)(C)CC[C@@H]2O | 93.3 | 46.4 | 1.1 | 11.2 | 8.8 | 4.6 | Drug uptake [13]: Active; Drug uptake [17]: Active; Drug uptake [23]: Active
C=C1C(=O)[C@]23[C@H](OC(=O)CCCC(=O)OCCCOC(=O)c4cc5ccc(N(CC)CC)cc5oc4=O)[C@H]1CC[C@H]2[C@@]12CO[C@@]3(O)[C@@H](O)[C@@H]1C(C)(C)CC[C@@H]2O | 94.6 | 89.9 | 2.7 | – | – | – | –
C[C@H]1C(=O)[C@]23[C@H](O)[C@H]1CC[C@H]2[C@@]12CO[C@@]3(O)[C@@H](O)[C@@H]1C(C)(C)CC[C@@H]2O | 57.2 | 4.2 | 2.1 | 67 | 70.6 | 52.7 | –
